Experimental data as given in ChEMBL document CHEMBL3526004, “Interaction of silymarin flavonolignans with organic anion-transporting polypeptides” (Drug Metab Dispos, 2013).

How the values were obtained:
[1] = target: T1, Solute carrier organic anion transporter family member 1B1 (Homo sapiens, UniProt Q9Y6L6); assay: Inhibition of OATP1B1 (unknown origin) expressed in HEK293 cells assessed as reduction of [3H]estradiol-17beta-glucuronide uptake at 10 uM after 3 mins by beta-counting; type: ADME, cell-based; details: hek293, 0.05 h
T1 sequence (Q9Y6L6 whole entry): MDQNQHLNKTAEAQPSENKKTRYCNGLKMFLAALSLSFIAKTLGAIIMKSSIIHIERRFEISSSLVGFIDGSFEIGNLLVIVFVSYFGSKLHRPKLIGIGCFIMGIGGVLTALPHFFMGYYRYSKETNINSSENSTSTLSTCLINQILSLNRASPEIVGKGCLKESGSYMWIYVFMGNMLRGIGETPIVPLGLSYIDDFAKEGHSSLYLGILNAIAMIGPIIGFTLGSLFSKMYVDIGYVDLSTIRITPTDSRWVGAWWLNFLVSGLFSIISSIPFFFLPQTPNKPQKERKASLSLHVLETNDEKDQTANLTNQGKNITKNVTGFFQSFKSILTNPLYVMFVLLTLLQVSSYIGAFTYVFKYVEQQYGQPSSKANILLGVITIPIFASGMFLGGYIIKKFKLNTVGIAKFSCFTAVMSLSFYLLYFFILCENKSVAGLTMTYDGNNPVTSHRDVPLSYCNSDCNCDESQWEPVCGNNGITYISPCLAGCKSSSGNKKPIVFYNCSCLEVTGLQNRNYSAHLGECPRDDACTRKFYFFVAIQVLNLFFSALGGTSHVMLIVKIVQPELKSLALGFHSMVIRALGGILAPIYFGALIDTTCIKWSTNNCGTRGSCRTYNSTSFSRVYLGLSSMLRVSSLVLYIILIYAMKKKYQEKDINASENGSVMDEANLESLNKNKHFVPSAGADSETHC
Summary of the method: (§1)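 Confluent cells were washed in PBS, then given 1 µM [3H]-E2 17G (OATP1B1, OATP1B3 HEK293) or 1 µM [3H]-E1S (OATP2B1 MDCKII) with 10 µM compound in HBSS pH 7.4 for 3 min at 37°C. Uptake into mock or parental cells was subtracted after protein normalization. Results are % vehicle, mean ± SD of at least three experiments in triplicate.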

[2] = target: T2, Solute carrier organic anion transporter family member 2B1 (Homo sapiens, UniProt O94956); assay: Inhibition of OATP2B1 (unknown origin) expressed in MDCK2 cells assessed as reduction of [3H]estrone-3-sulfate uptake at 10 uM after 3 mins by beta-counting; type: ADME, cell-based; details: mdck-ii, 0.05 h; summary of the method: as §1
T2 sequence (O94956 whole entry): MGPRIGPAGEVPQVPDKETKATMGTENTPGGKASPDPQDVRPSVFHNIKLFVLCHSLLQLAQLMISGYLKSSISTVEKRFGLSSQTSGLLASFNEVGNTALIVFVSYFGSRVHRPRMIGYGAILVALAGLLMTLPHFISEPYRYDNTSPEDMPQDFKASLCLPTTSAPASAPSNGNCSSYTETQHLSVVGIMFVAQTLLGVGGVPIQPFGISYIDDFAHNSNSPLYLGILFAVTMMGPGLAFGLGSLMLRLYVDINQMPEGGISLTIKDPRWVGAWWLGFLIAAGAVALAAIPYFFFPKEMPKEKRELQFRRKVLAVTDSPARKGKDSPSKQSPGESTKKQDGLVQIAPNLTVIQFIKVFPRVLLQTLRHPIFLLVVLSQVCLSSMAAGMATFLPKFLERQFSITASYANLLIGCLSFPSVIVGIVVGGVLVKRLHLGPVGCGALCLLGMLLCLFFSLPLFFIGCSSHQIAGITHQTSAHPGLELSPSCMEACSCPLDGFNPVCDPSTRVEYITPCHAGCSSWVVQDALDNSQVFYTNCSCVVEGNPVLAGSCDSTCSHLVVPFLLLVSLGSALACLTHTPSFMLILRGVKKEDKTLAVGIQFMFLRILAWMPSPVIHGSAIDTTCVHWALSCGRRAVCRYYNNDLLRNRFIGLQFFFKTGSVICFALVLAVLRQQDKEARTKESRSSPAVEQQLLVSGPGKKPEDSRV

[3] = target: T3, Solute carrier organic anion transporter family member 1B3 (Homo sapiens, UniProt Q9NPD5); assay: Inhibition of OATP1B3 (unknown origin) expressed in HEK293 cells assessed as reduction of [3H]estradiol-17beta-glucuronide uptake at 10 uM after 3 mins by beta-counting; type: ADME, cell-based; details: hek293, 0.05 h; summary of the method: as §1
T3 sequence (Q9NPD5 whole entry): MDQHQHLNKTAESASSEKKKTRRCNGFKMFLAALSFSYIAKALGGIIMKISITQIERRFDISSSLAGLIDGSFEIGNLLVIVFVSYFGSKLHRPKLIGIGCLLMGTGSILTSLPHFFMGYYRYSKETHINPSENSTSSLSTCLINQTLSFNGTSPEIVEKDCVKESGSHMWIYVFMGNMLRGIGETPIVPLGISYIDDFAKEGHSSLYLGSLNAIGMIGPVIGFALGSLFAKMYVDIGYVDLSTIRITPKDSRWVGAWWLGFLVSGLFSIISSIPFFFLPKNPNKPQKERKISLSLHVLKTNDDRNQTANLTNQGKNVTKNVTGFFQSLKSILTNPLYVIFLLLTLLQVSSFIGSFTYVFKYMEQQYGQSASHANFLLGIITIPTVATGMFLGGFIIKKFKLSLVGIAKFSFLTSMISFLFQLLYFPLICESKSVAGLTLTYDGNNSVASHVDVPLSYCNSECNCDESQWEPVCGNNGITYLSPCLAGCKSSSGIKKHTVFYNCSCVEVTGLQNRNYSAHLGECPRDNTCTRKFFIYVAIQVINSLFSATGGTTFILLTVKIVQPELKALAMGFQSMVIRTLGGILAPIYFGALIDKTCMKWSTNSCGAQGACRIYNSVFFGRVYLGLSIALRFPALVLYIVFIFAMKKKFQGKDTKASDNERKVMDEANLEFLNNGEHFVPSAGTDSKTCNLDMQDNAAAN

[4] = target: T2, Solute carrier organic anion transporter family member 2B1; assay: Inhibition of OATP2B1 (unknown origin) expressed in MDCK2 cells assessed as reduction of [3H]estrone-3-sulfate uptake after 3 mins by beta-counting; type: ADME, cell-based, MDCK-II
Summary of the method: (§2)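 Transfected HEK293 (G418) or MDCKII (hygromycin B) cells were co-incubated with 0-100 µM compound and [3H]-E2 17G (1 µM, 0.25 µCi/ml; OATP1B1, OATP1B3) or [3H]-E1S (1 µM; OATP2B1) in HBSS pH 7.4, 3 min at 37°C. OATP-negative uptake was subtracted, and results expressed as % vehicle. Two experiments were run in duplicate. IC50 came from non-linear dose-response fits.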

[5] = target: T1, Solute carrier organic anion transporter family member 1B1; assay: Inhibition of OATP1B1 (unknown origin) expressed in HEK293 cells assessed as reduction of [3H]estradiol-17beta-glucuronide uptake after 3 mins by beta-counting; type: ADME, cell-based; summary of the method: as §2
[6] = target: T3, Solute carrier organic anion transporter family member 1B3; assay: Inhibition of OATP1B3 (unknown origin) expressed in HEK293 cells assessed as reduction of [3H]estradiol-17beta-glucuronide uptake after 3 mins by beta-counting; type: ADME, cell-based; summary of the method: as §2

inhibition (INH) [1]	inhibition (INH) [2]	inhibition (INH) [3]	IC50 [4]	IC50 [5]	IC50 [6]	SMILES
Active	Active					COc1cc([C@H]2Oc3ccc([C@H]4Oc5cc(O)cc(O)c5C(=O)[C@@H]4O)cc3O[C@@H]2CO)ccc1O [ISOSILYBIN A]
Active	Active	Active				COc1cc([C@@H]2Oc3ccc([C@H]4Oc5cc(O)cc(O)c5C(=O)[C@@H]4O)cc3O[C@H]2CO)ccc1O [ISOSILYBIN B]
Not Active	Active		3.6 µM	9 µM	36.4 µM	COc1cc(C2Oc3c(O)cc([C@H]4Oc5cc(O)cc(O)c5C(=O)[C@@H]4O)cc3C2CO)ccc1O (stereo not given in full) [SILICRISTIN]
